Test results taken from ChEMBL document CHEMBL1124774, “Synthesis and biological activity of some derivatives of rifamycin P” (1990).
Values after ≈ are worked out from the molar mass of the structure shown.

Experiments:
Assay type in all cases: functional
[1] = tested on: Mycolicibacterium smegmatis; test: In vitro activity of compound against rapidly growing Mycobacterium smegmatis 31
Procedure, shortened: (§1)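 Medium was Middlebrook 7H10 agar with 2% glycerol and 10% OADC. Organisms from Loevenstein-Jensen slants were grown in 7H9 broth with 0.5% Tween and 10% OADC, adjusted to McFarland no. 1, and spotted with a multipoint inoculator. Sealed plates were incubated at 22, 30 or 37 °C for 4-20 days depending on strain.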

Mycobacteroides chelonae = test: In vitro activity of compound against rapidly growing Mycobacterium chelonae 1443; procedure, shortened: as §1
Mycolicibacterium phlei [2] = test: In vitro activity of compound against rapidly growing Mycobacterium phlei 141; procedure, shortened: as §1
Neisseria gonorrhoeae = test: In vitro antibacterial activity of compound against Neisseria gonorrhoeae ISM 68/126
Mycolicibacterium phlei [3] = test: In vitro activity of compound against rapidly growing Mycobacterium phlei 1283; procedure, shortened: as §1
Mycobacterium marinum [4] = test: In vitro activity of compound against slowly growing Mycobacterium marinum 1393; procedure, shortened: as §1
[5] = tested on: Mycolicibacterium fortuitum; test: In vitro activity compound against rapidly growing Mycobacterium fortuitum 1302; procedure, shortened: as §1
Mycobacterium marinum [6] = test: In vitro activity of compound against slowly growing Mycobacterium marinum 1447; procedure, shortened: as §1
Mycobacterium avium [7] = test: 50% inhibition of the 20 Mycobacterium (MAC) avium complex clinical isolates
Procedure, shortened: (§2)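 Agar-dilution MICs, 2-fold dilutions over 128-0.0001 μg/mL, on Middlebrook 7H10 agar with 2% glycerol and 10% OADC. Organisms from Loevenstein-Jensen slants were grown in 7H9 broth with 0.5% Tween and 10% OADC, adjusted to McFarland no. 1, and spotted with a multipoint inoculator. Plates were sealed and incubated at 22, 30 or 37 °C for 4-20 days depending on strain.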

Klebsiella pneumoniae = test: In vitro antibacterial activity of compound against Klebsiella pneumoniae ISM
[8] = tested on: Staphylococcus epidermidis; test: In vitro antibacterial activity of compound against Staphylococcus epidermidis ATCC 12228
Procedure, shortened: (§3)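 Twofold microdilution MIC in Iso-Sensitest broth over 128-0.0001 µg/mL. Inoculum was 10^4 cfu/mL, with incubation at 37 °C for 18-24 h.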

[9] = tested on: Mycobacterium scrofulaceum; test: In vitro activity of compound against slowly growing Mycobacterium scrofulaceum 1293; procedure, shortened: as §1
[10] = tested on: Mycolicibacterium flavescens; test: In vitro activity of compound against rapidly growing Mycobacterium flavescens 1284; procedure, shortened: as §1
Escherichia coli = test: In vitro antibacterial activity of compound against Escherichia coli SKF 12140
[11] = tested on: Mycolicibacterium smegmatis; test: In vitro activity of compound against rapidly growing Mycobacterium smegmatis 1442; procedure, shortened: as §1
[12] = tested on: Mycolicibacterium fortuitum; test: In vitro activity of compound against rapidly growing Mycobacterium fortuitum 140; procedure, shortened: as §1
Staphylococcus aureus = test: In vitro antibacterial activity of compound against Staphylococcus aureus Tour L 165; procedure, shortened: as §3
Mycobacterium kansasii [13] = test: In vitro activity of compound against slowly growing Mycobacterium kansasii 1299; procedure, shortened: as §1
Mycobacterium marinum [14] = test: In vitro activity of compound against slowly growing Mycobacterium marinum 1390; procedure, shortened: as §1
[15] = tested on: Mycobacterium scrofulaceum; test: In vitro activity of compound against slowly growing Mycobacterium scrofulaceum 1292; procedure, shortened: as §1
[16] = tested on: Mycolicibacterium smegmatis; test: In vitro activity of compound against rapidly growing Mycobacterium smegmatis 139; procedure, shortened: as §1
Mycobacterium marinum [17] = test: In vitro activity of compound against slowly growing Mycobacterium marinum 1391; procedure, shortened: as §1
Streptococcus pneumoniae = test: In vitro antibacterial activity of compound against Streptococcus pneumoniae UC 41
Procedure, shortened: (§4)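 Streptococcal MICs were run by twofold microdilution in Todd-Hewitt broth over 128-0.0001 µg/mL. Inoculum was 10^4 cfu/mL, with incubation at 37 °C for 18-24 h.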

Mycobacterium marinum [18] = test: In vitro activity of compound against slowly growing Mycobacterium marinum 1394; procedure, shortened: as §1
[19] = tested on: Mycobacterium scrofulaceum; test: In vitro activity of compound against slowly growing Mycobacterium scrofulaceum 1301; procedure, shortened: as §1
[20] = tested on: Mycolicibacterium fortuitum; test: In vitro activity of compound against rapidly growing Mycobacterium fortuitum 1287; procedure, shortened: as §1
[21] = tested on: Mycolicibacterium fortuitum; test: In vitro activity compound against rapidly growing Mycobacterium fortuitum 1440; procedure, shortened: as §1
Mycobacterium gordonae [22] = test: In vitro activity of compound against slowly growing Mycobacterium gordonae 1294; procedure, shortened: as §1
Mycobacterium xenopi [23] = test: In vitro activity of compound against slowly growing Mycobacterium xenopi 554; procedure, shortened: as §1
Enterococcus faecalis = test: In vitro antibacterial activity of compound against Streptococcus faecalis ATCC 7080.; procedure, shortened: as §3
Mycobacterium kansasii [24] = test: In vitro activity of compound against slowly growing Mycobacterium kansasii 1291; procedure, shortened: as §1
Mycobacterium avium [25] = test: Minimum inhibitory concentration of compound against 20 Mycobacterium avium complex (MAC) clinical isolates; procedure, shortened: as §2
[26] = tested on: Mycolicibacterium fortuitum; test: In vitro activity of compound against rapidly growing Mycobacterium fortuitum 1285; procedure, shortened: as §1
Streptococcus pyogenes = test: In vitro antibacterial activity of compound against Streptococcus pyogenes C 203 SKF 13400; procedure, shortened: as §4
[27] = tested on: Mycobacterium scrofulaceum; test: In vitro activity of compound against slowly growing Mycobacterium scrofulaceum 1297; procedure, shortened: as §1
Mycolicibacterium phlei [28] = test: In vitro activity of compound against rapidly growing Mycobacterium phlei 1289; procedure, shortened: as §1
[29] = tested on: Mycolicibacterium fortuitum; test: In vitro activity of compound against rapidly growing Mycobacterium fortuitum 645; procedure, shortened: as §1
Mycobacterium xenopi [30] = test: In vitro activity of compound against slowly growing Mycobacterium xenopi 555; procedure, shortened: as §1
Pseudomonas aeruginosa = test: In vitro antibacterial activity of compound against Pseudomonas aeruginosa ATCC 10145; procedure, shortened: as §3
Mycobacterium marinum [31] = test: In vitro activity of compound against slowly growing Mycobacterium marinum 1392 h; procedure, shortened: as §1
Mycobacterium kansasii [32] = test: In vitro activity of compound against slowly growing Mycobacterium kansasii 1298; procedure, shortened: as §1
[33] = tested on: Mycobacterium tuberculosis; test: In vitro antibacterial activity of compound against Mycobacterium tuberculosis H37Rv ATCC 9660
Mycobacterium gordonae [34] = test: In vitro activity of compound against slowly growing Mycobacterium gordonae 1441; procedure, shortened: as §1
[35] = tested on: Mycolicibacterium flavescens; test: In vitro activity of compound against rapidly growing Mycobacterium flavescens 1286; procedure, shortened: as §1
[36] = tested on: Mycolicibacterium fortuitum; test: In vitro activity of compound against rapidly growing Mycobacterium fortuitum 726; procedure, shortened: as §1
Haemophilus influenzae = test: In vitro antibacterial activity of compound against Haemophilus influenzae ATCC 19418
Mycobacterium marinum [37] = test: In vitro activity of compound against slowly growing Mycobacterium marinum 1388; procedure, shortened: as §1
Mycobacterium xenopi [38] = test: In vitro activity of compound against slowly growing Mycobacterium xenopi 556; procedure, shortened: as §1
Proteus vulgaris = test: In vitro antibacterial activity of compound against Proteus vulgaris X19H ATCC 881
[39] = tested on: Mycolicibacterium fortuitum; test: In vitro activity of compound against rapidly growing Mycobacterium fortuitum 114; procedure, shortened: as §1
[40] = tested on: Mycolicibacterium fortuitum; test: In vitro activity of compound against rapidly growing Mycobacterium fortuitum 646; procedure, shortened: as §1
Mycobacterium xenopi [41] = test: In vitro activity compound against slowly growing Mycobacterium xenopi 1446; procedure, shortened: as §1

`COC1/C=C/OC2(C)Oc3c(C)c(O)c4c(O)c(c5c(c4c3C2=O)=NC2(CCN(CC(C)C)CC2)N=5)NC(=O)/C(C)=C\C=C\C(C)C(O)C(C)C(O)C(C)C(OC(C)=O)C1C` (configuration not stated) was tested, and the MIC50 [1] was 4 µg/mL (≈ 4.72 µM), the MIC50 (Mycobacteroides chelonae) was 32 µg/mL (≈ 37.8 µM) and the MIC50 (Mycolicibacterium phlei [2]) was 0.061 µg/mL (≈ 0.072 µM). It also gave an MIC (Neisseria gonorrhoeae) of 0.5 µg/mL (≈ 0.59 µM), an MIC50 (Mycolicibacterium phlei [3]) of 0.016 µg/mL (≈ 0.0189 µM) and an MIC50 (Mycobacterium marinum [4]) of 0.25 µg/mL (≈ 0.295 µM). The MIC50 [5] was 1 µg/mL (≈ 1.18 µM), the MIC50 (Mycobacterium marinum [6]) was 0.25 µg/mL (≈ 0.295 µM) and the MIC50 (Mycobacterium avium [7]) was 1 µg/mL (≈ 1.18 µM). For the same compound, the MIC (Klebsiella pneumoniae) was 16 µg/mL (≈ 18.9 µM), the MIC [8] was 0.032 µg/mL (≈ 0.0378 µM) and the MIC50 [9] was 0.032 µg/mL (≈ 0.0378 µM). It also gave an MIC50 [10] of 8 µg/mL (≈ 9.44 µM), an MIC (Escherichia coli) of 16 µg/mL (≈ 18.9 µM) and an MIC50 [11] of 4 µg/mL (≈ 4.72 µM). It also gave an MIC50 [12] of 4 µg/mL (≈ 4.72 µM), an MIC (Staphylococcus aureus) of 0.063 µg/mL (≈ 0.0744 µM) and an MIC50 (Mycobacterium kansasii [13]) of 0.5 µg/mL (≈ 0.59 µM). It also gave an MIC50 (Mycobacterium marinum [14]) of 1 µg/mL (≈ 1.18 µM), an MIC50 [15] of 0.032 µg/mL (≈ 0.0378 µM) and an MIC50 [16] of 4 µg/mL (≈ 4.72 µM). It also gave an MIC50 (Mycobacterium marinum [17]) of 0.25 µg/mL (≈ 0.295 µM), an MIC (Streptococcus pneumoniae) of 0.032 µg/mL (≈ 0.0378 µM) and an MIC50 (Mycobacterium marinum [18]) of 0.25 µg/mL (≈ 0.295 µM). It also gave an MIC50 [19] of 2 µg/mL (≈ 2.36 µM), an MIC50 [20] of 1 µg/mL (≈ 1.18 µM) and an MIC50 [21] of 16 µg/mL (≈ 18.9 µM). For the same compound, the MIC50 (Mycobacterium gordonae [22]) was 0.5 µg/mL (≈ 0.59 µM), the MIC50 (Mycobacterium xenopi [23]) was 0.125 µg/mL (≈ 0.148 µM) and the MIC (Enterococcus faecalis) was 2 µg/mL (≈ 2.36 µM). The MIC50 (Mycobacterium kansasii [24]) was 1 µg/mL (≈ 1.18 µM), the MIC50 (Mycobacterium avium [25]) was 0.25 µg/mL (≈ 0.295 µM) and the MIC50 [26] was 4 µg/mL (≈ 4.72 µM). The MIC (Streptococcus pyogenes) was 0.032 µg/mL (≈ 0.0378 µM), the MIC50 [27] was 0.063 µg/mL (≈ 0.0744 µM) and the MIC50 (Mycolicibacterium phlei [28]) was 2 µg/mL (≈ 2.36 µM). For the same compound, the MIC50 [29] was 1 µg/mL (≈ 1.18 µM), the MIC50 (Mycobacterium xenopi [30]) was 0.125 µg/mL (≈ 0.148 µM) and the MIC (Pseudomonas aeruginosa) was 8 µg/mL (≈ 9.44 µM). The MIC50 (Mycobacterium marinum [31]) was 0.25 µg/mL (≈ 0.295 µM), the MIC50 (Mycobacterium kansasii [32]) was 0.063 µg/mL (≈ 0.0744 µM) and the MIC [33] was 0.008 µg/mL (≈ 0.00944 µM). It also gave an MIC50 (Mycobacterium gordonae [34]) of 1 µg/mL (≈ 1.18 µM), an MIC50 [35] of 0.063 µg/mL (≈ 0.0744 µM) and an MIC50 [36] of 16 µg/mL (≈ 18.9 µM). The MIC (Haemophilus influenzae) was 0.125 µg/mL (≈ 0.148 µM), the MIC50 (Mycobacterium marinum [37]) was 0.25 µg/mL (≈ 0.295 µM) and the MIC50 (Mycobacterium xenopi [38]) was 0.125 µg/mL (≈ 0.148 µM). The MIC (Proteus vulgaris) was 16 µg/mL (≈ 18.9 µM), the MIC50 [39] was 8 µg/mL (≈ 9.44 µM) and the MIC50 [40] was 8 µg/mL (≈ 9.44 µM). The MIC50 (Mycobacterium xenopi [41]) was 0.125 µg/mL (≈ 0.148 µM).
